Data taken from PubChem BioAssay AID1656 (Sanford-Burnham Center for Chemical Genomics, 2009).
Out of some 240,000 compounds screened, about 950 (0.4%) were called active.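 Rule for the calls: active = lipid droplet intensity inhibited by at least 50%, with more than 500 cells counted; inconclusive = wells with under 300 cells, treated as cytotoxic; inactive = the rest.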 The list comes from a sample in which actives are over-represented; it also holds similar structures and randomly drawn compounds.

assay: oleate-induced lipid droplet accumulation in AML12 cells – imaging, high-throughput imaging, BODIPY stain, primary screen (AID 1656); conditions: AML12 mouse hepatocytes, oleate lipid droplets, at 6.5 µM; cell count: measured here: cell count, cytotoxicity flag; inhibition: stronger effect = higher value;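 for cell count: cells counted across two imaged fields per well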
Method in brief: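 Material: mouse AML12 hepatocyte cell line, fixed after treatment; Timing: compound with oleate, overnight; Technique: high-content imaging of BODIPY-stained droplets and DAPI nuclei; Probe or stimulus: oleate, 100 µM final; Dosing: compound at 6.5 µM only.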

| SMILES | cell count | inhibition |
| --- | --- | --- |
| CCC(CC)NC(=O)/C=C/c1cccc([N+](=O)[O-])c1 | 628 cells | -7.2% (inactive) |
| CCOC(=O)C1=C(C)OC(N)=C(C#N)C1c1cncc(-c2ccc(F)cc2)c1 (stereo unspecified) | 619 cells | -2.2% (inactive) |
| CCCNC(=O)CCc1c(C)nc2c(c(C)nn2-c2ccc(C)cc2)c1C | 848 cells | 10.2% (inactive) |
| CCC1=C(C(=O)OC)C(c2cc(OC)ccc2OC)C(C#N)=C(N)O1 (stereo unspecified) | 697 cells | -12.3% (inactive) |
| Cc1cc(NC(=O)CSc2nc(C(C)C)nc3sc4c(c23)CCC(C)C4)no1 (stereo unspecified) | 668 cells | 105% (active) |
| C(=N\N1CCN(c2ccccn2)CC1)/C1=C(N2CCOCC2)C(=C/c2ccccc2)/CC1 | 680 cells | -4.6% (inactive) |
| COc1ccc(C)cc1Nc1n[n+](-c2ccccc2)c(-c2cccc(Cl)c2Cl)s1 | 778 cells | -4.7% (inactive) |
| COc1ccccc1CNC(=O)[C@@H]1CCCN1C(=O)[C@@H]1Cc2ccccc2CN1C(=O)OC(C)(C)C | 737 cells | -4.8% (inactive) |
| COc1ccc(/C=C(/CC(=O)Nc2ccc(C)cc2)c2nc3ccccc3s2)cc1 | 713 cells | -0.1% (inactive) |
| CSCCC(NS(=O)(=O)c1ccccc1F)C(=O)N1CC=C(c2ccccc2)CC1 (stereo unspecified) | 678 cells | -35.6% (inactive) |
| COc1cccc(NC(=O)CN(C)C(=O)c2ccccc2CCc2ccccc2)c1 | 836 cells | -9.7% (inactive) |
| COc1ccc(Oc2cn[nH]c2-c2ccc(OC)cc2O)cc1 | 836 cells | -10.9% (inactive) |
| O=C(N/C(=C\c1ccc([N+](=O)[O-])cc1)C(=O)N1CCOCC1)c1cccc(Br)c1 | 652 cells | -42.9% (inactive) |
| COc1cccc(OCC(O)CNC(=O)c2oc3c(C)c(C)ccc3c2C)c1 (stereo unspecified) | 871 cells | -0.2% (inactive) |
| CCN(C(=O)COc1ccc(C(=O)c2ccccc2)cc1)c1ccccc1 | 592 cells | -18.3% (inactive) |
| COc1ccc(N(CC(=O)Nc2cc(OC)cc(OC)c2)S(=O)(=O)c2c(C)n[nH]c2C)cc1 | 704 cells | -4% (inactive) |
| Cc1ccc(CNC(=O)CCS(=O)(=O)c2ccc3c(c2)CC(C)N3C(=O)C2CC2)o1 (stereo unspecified) | 715 cells | -2.5% (inactive) |
| COc1ccccc1CCNS(=O)(=O)c1cc2c3c(c1)C(C)C(=O)N3CCC2 (stereo unspecified) | 707 cells | -4% (inactive) |
| CCc1ccc(NC(=O)C(C)OC(=O)/C=C/c2cccc([N+](=O)[O-])c2)cc1 (stereo unspecified) | 651 cells | 60% (active) |
| O=C(NCCCN1CCCC1=O)C(=O)NCC1OCCN1S(=O)(=O)c1ccc(Br)cc1 (stereo unspecified) | 666 cells | -6.7% (inactive) |
| CN(CC1CCCO1)S(=O)(=O)c1ccc(C(=O)Nc2ccc(F)cc2)cc1 (stereo unspecified) | 687 cells | -1.2% (inactive) |
| Cc1c(C=O)c2ccccc2n1CCOc1ccccc1 | 839 cells | -1% (inactive) |
| COc1cccc(C(=O)N/N=C(\C)c2cccc(NC(=O)c3ccc(F)cc3)c2)c1OC | 678 cells | -6.8% (inactive) |
| Cc1c(C(=O)N(Cc2ccccc2)Cc2cccnc2)cnn1-c1ccc(F)cc1 | 648 cells | -6% (inactive) |
| Cc1cc(N2CCN(c3ccccc3)CC2)nc(N2CCOCC2)n1 | 649 cells | -5.7% (inactive) |
| CC(C)(C)NC(=O)Cn1cnc2cc([N+](=O)[O-])ccc2c1=O | 720 cells | 58.1% (active) |

| SMILES | cell count | inhibition |
| --- | --- | --- |
| CC(=O)c1cccc(NC(=O)CN2C(=O)c3cccnc3Oc3ccc(Cl)cc32)c1 | 693 cells | -16.7% (inactive) |
| O=C(c1ccc(F)cc1)N1CCCC(C(=O)N2CCCCC2)C1 (stereo unspecified) | 708 cells | -8.5% (inactive) |
| COCn1c(C(O)c2ccccc2)cc2ccccc21 (stereo unspecified) | 813 cells | -9.2% (inactive) |
| COc1ccc(-c2nonc2NC(=O)c2oc3ccc(F)cc3c2C)cc1OC | 738 cells | 39.5% (inactive) |
| CCCc1cc(C(=O)N2CCCC(CO)(CCCc3ccccc3)C2)n(C)n1 (stereo unspecified) | 631 cells | -27.5% (inactive) |
| Cc1ccc(/C=C2/SC(=S)N(CCC(=O)NCCCN3CCOCC3)C2=O)cc1 | 794 cells | -18.3% (inactive) |
| CCC1=Nc2cc(C(=O)NCCN3CCCC3)ccc2Sc2ccc(C)cc21 | 726 cells | 4.6% (inactive) |
| Cc1ccc(O)c(/C=N/NC(=O)COc2ccc3c(C)cc(=O)oc3c2)c1 | 786 cells | -1.7% (inactive) |
| CC(NC(=O)c1cccc2ccccc12)c1ccc2c(c1)CCCC2 (stereo unspecified) | 688 cells | 57.9% (active) |
| CCOC(=O)C1=C(CC)OC(N)=C(C#N)C1c1ccc(F)cc1F (stereo unspecified) | 769 cells | 70.2% (active) |
| COc1ccc(CCNC(=O)COC(=O)/C=C/c2cccs2)cc1OC | 727 cells | 2.8% (inactive) |
| N#C/C(=C\C1=C(N2CCOCC2)C(=C\c2ccccc2)/CC1)C(=O)Nc1ccccc1F | 430 cells | 56.4% (active) |
| COc1cccc(Cn2cc(/C=N/NC(=O)c3cc(O)cc(O)c3)c3ccccc32)c1 | 740 cells | -2.5% (inactive) |
| CCN(CC)c1ccc(NC(=O)CCc2nnc3ccc(N4CCCCC4)nn23)c(C)c1 | 801 cells | 3.4% (inactive) |
| COc1ccc(C(C(=O)NC(C)(C)C)N(Cc2ccc(F)cc2)C(=O)CCC(=O)Nc2cc(C)on2)cc1 (stereo unspecified) | 757 cells | 96.7% (active) |
| CCCCN1C(=O)/C(=C2/C=CC=CN2C)SC1=S | 765 cells | -17.5% (inactive) |
| Cc1cc(-n2nc(C)cc2C)n2nc(C)c(-c3ccccc3)c2n1 | 801 cells | 10% (inactive) |
| CCn1cc(CN2CCN(CC(C)(C)C)C(CCO)C2)c2ccccc21 (stereo unspecified) | 814 cells | 5.1% (inactive) |
| Cc1ccccc1OCC(=O)Nc1ccc(S(=O)(=O)N2CCOCC2)cc1 | 768 cells | -7.1% (inactive) |
| CCC(=O)N1CCN(c2ccccc2NC(=O)COc2cccc(C)c2C)CC1 | 823 cells | -15% (inactive) |
| CCOc1ccccc1NC(=S)N1CCN(c2cccc(C)c2C)CC1 | 777 cells | -21% (inactive) |
| O=C(c1ccccc1)N1CCC(CC2CC(c3ccc(Cl)cc3)=NO2)(C(=O)NCC2CCCCC2)CC1 (stereo unspecified) | 817 cells | -15.1% (inactive) |
| COC(=O)C1=CN(c2ccc(F)c(F)c2)C=C(C(=O)OC)C1c1ccc([N+](=O)[O-])cc1 | 825 cells | -1.4% (inactive) |
| COc1ccc(CN(CC(=O)NC2CCCC2)C(=O)CCC(=O)Nc2cc(C)on2)cc1 | 702 cells | -31.7% (inactive) |
| Cc1cc(Nc2ccc(N3CCOCC3)cc2)c2cccc(C)c2n1 | 761 cells | 11.3% (inactive) |
| COc1ccc(Cl)cc1NC(=O)CN(C)C(=O)CNC(=O)C12CC3CC(CC(C3)C1)C2 | 778 cells | 18.1% (inactive) |

| SMILES | cell count | inhibition |
| --- | --- | --- |
| O=S(=O)(c1ccc(Br)cc1)c1nc(-c2ccccc2)oc1N1CCOCC1 | 610 cells | -17.8% (inactive) |
| CN(CC1CCCN(CCc2cccc(C(F)(F)F)c2)C1)C(=O)c1ccc2nc[nH]c2c1 (stereo unspecified) | 744 cells | -11.4% (inactive) |
| O=c1[nH]cccc1-c1nc2ccccc2n1Cc1ccc(Cl)cc1 | 844 cells | 10.1% (inactive) |
| CCOc1ccc(CCNC(=O)C(CC)n2nc(C)n3c(cc4sccc43)c2=O)cc1OCC (stereo unspecified) | 786 cells | 85.5% (active) |
| COc1ccccc1CNC(=O)C1CCN(S(=O)(=O)c2ccc3c(c2)CC(C)N3C(=O)C2CC2)CC1 (stereo unspecified) | 719 cells | -4.5% (inactive) |
| COc1ccc(C(=O)N2CCCCC2C(=O)Nc2ccc(-n3nc(C)cc3C)cc2)o1 (stereo unspecified) | 694 cells | -12.1% (inactive) |
| COc1ccc(C(=O)Nc2ccccc2C(=O)NCc2ccco2)cc1 | 738 cells | -20.2% (inactive) |
| COc1ccc(C(=O)NC2CCCc3c2cnn3-c2cccc(C)c2C)c(OC)n1 (stereo unspecified) | 767 cells | -1.4% (inactive) |
| CCN1C(=O)/C(=C2/Sc3ccccc3N2CCCS(=O)(=O)O)SC1=S | 691 cells | -5.7% (inactive) |
| COc1ccc(NC(=O)CN2C(=O)CSc3ccc(S(=O)(=O)N4CCC(C)CC4)cc32)cc1 | 698 cells | -8.1% (inactive) |
| COc1ccc(CCNC(=O)CS(=O)(=O)Cc2nc(-c3ccc(C)cc3)oc2C)cc1OC | 750 cells | 11.2% (inactive) |
| Cc1cccc(NC(=O)c2ccc(S(=O)(=O)N(C)CC3CCCO3)cc2)c1C (stereo unspecified) | 678 cells | -9.6% (inactive) |
| Cn1c(=O)cc(SCC(=O)N2CCCC2)c2cc(Cl)ccc21 | 775 cells | 9% (inactive) |
| COc1cccc(N(CC(=O)NC2CCCCCC2)S(=O)(=O)c2ccccc2)c1 | 750 cells | 2.3% (inactive) |
| CC(=O)c1ccc(N2CCN(C(=O)C3CCN(S(=O)(=O)c4ccc5c(c4)CC(C)N5C(=O)C4CC4)CC3)CC2)cc1 (stereo unspecified) | 672 cells | -0.3% (inactive) |
| COc1ccc(Cl)cc1NC(=O)CN(C)C(=O)CCCc1c[nH]c2ccccc12 | 812 cells | 53.5% (active) |
| CC(C)(COC(=O)Nc1ccccc1)COC(=O)Nc1ccccc1 | 842 cells | 2% (inactive) |
| CCCN(CCC)c1nc2c(C)cccn2c(=O)c1/C=C1/SC(=S)N(Cc2ccco2)C1=O | 775 cells | 57.5% (active) |
| CNC[C@H](CC1CCCCC1)NC[C@H](NCCC1CCCC1)[C@H](C)O | 688 cells | 1.2% (inactive) |
| CC1(C)CC(=O)C(N=Nc2c(F)cccc2F)=C(O)C1 | 713 cells | 8.6% (inactive) |
| COc1ccc(OC)c(CNC(=O)CCc2nc(-c3cccs3)no2)c1 | 746 cells | -2% (inactive) |
| CCCSc1nc2sc3c(c2c(=O)n1-c1ccc(OC)cc1)CCN(C)C3 | 816 cells | 11.2% (inactive) |
| CC(NC(=O)c1ccccc1C(=O)O)c1ccc(-n2ccnc2)cc1 (stereo unspecified) | 807 cells | 2.2% (inactive) |
| O=C(CN1CCOCC1)Nc1ccccc1 | 743 cells | 1.4% (inactive) |
| CCOC(=O)C1(Cc2ccccc2C)CCCN(C(=O)CCc2c(C)noc2C)C1 (stereo unspecified) | 656 cells | -27.4% (inactive) |
| COc1ccc(/C=C(/NC(=O)c2ccco2)C(=O)Nc2ccc(C(C)=O)cc2)cc1 | 829 cells | 8.8% (inactive) |
